Source: ChEMBL document CHEMBL4261559, “Small molecule piperazinyl-benzimidazole antagonists of the gonadotropin-releasing hormone (GnRH) receptor” (Medchemcomm, 2017)

Key:
[1] = target: T1, Gonadotropin-releasing hormone receptor (Homo sapiens, UniProt P30968); assay: Antagonist activity at N-terminal FLAG-tagged human full-length GnRHR expressed in HEK293T cells assessed as inhibition of GnRH-induced calcium mobilization preincubated for 15 mins followed by agonist addition by FLIPR assay; type: functional, cell-based
T1 sequence (P30968 whole entry): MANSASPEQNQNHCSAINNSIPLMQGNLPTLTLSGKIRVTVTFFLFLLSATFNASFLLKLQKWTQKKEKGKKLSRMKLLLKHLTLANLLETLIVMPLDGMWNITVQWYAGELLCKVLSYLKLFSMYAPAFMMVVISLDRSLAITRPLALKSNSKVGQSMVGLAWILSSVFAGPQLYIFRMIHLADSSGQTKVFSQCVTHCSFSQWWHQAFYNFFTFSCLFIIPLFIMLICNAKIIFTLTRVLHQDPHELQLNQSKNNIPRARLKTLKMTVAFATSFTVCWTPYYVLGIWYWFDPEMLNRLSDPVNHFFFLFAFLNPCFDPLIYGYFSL

[2] = Thermodynamic solubility of compound in simulated gastric fluid at pH 1.2 after 24 hrs by LC-QTOFMS analysis; type: physicochemical; settings: simulated gi fluid, pH 1.2, 24 h
Summary of the method: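 Solid sample was suspended in 450 uL of buffer to about 2 mg/mL and shaken at 200 RPM for 24 h at ambient temperature (22.6-25.0 °C). The suspension was filtered, and the filtrate was diluted as needed (undiluted up to 10000x). Filtrate was quantified by LC-QTOFMS against a calibration curve prepared from a 10 mM DMSO stock. Two reference standards were run in triplicate in each medium.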

Compound | IC50 [1] | Ki [1] | Therm_solubility [2]
CC(C)(C)c1ccc(-c2nc3c(N4CCN(Cc5cn(-c6ccc(F)cc6)nn5)CC4)cccc3[nH]2)cc1 | 20 µM | 0.41 µM | 
CC(C)(C)OC(=O)N[C@@H](Cn1cc(CN2CCN(c3cccc4[nH]c(-c5ccc(C(C)(C)C)cc5)nc34)CC2)nn1)C(=O)O | 10 µM | 0.186 µM | 
CC(=O)N[C@@H]1[C@@H](OC(C)=O)[C@H](OC(C)=O)[C@@H](COC(C)=O)O[C@H]1n1cc(CN2CCN(c3cccc4[nH]c(-c5ccc(C(C)(C)C)cc5)nc34)CC2)nn1 | 7.94 µM | 0.157 µM | 
CC(C)(C)c1ccc(-c2nc3c(N4CCN(Cc5cn(CCF)nn5)CC4)cccc3[nH]2)cc1 | 0.794 µM | 0.0138 µM | 2.098 µg/mL
CC(C)(C)c1ccc(-c2nc3c(N4CCN(Cc5cn([C@@H]6O[C@H](CO)[C@@H](O)[C@H](O)[C@H]6O)nn5)CC4)cccc3[nH]2)cc1 | > 10 µM | > 1 µM | 
CC(C)(C)c1ccc(-c2nc3c(N4CCN(CCF)CC4)cccc3[nH]2)cc1 | 12.6 µM | 0.254 µM | 
C#CCN1CCN(c2cccc3[nH]c(-c4ccc(C(C)(C)C)cc4)nc23)CC1 | 20 µM | 0.395 µM | 
COc1cc(OC)c(NC(=O)c2ccc(Cc3cc4c(cc3C)C(C)(C)CCC4(C)C)o2)c(OC)c1 | 1 µM | 0.019 µM | 
CC(C)(C)c1ccc(-c2nc3c(N4CCN(Cc5cn(-c6nc7ccccc7[nH]6)nn5)CC4)cccc3[nH]2)cc1 | 5.01 µM | 0.104 µM | 
CC(C)(C)c1ccc(-c2nc3c(N4CCN(Cc5cccc6nccnc56)CC4)cccc3[nH]2)cc1 | 0.631 µM | 0.0122 µM | 
